Usually Kd stands for a measure of binding affinity in units of concentration. As usually defined, the IC50 is the concentration needed to halve the response being measured.

Experiment [1] has as its target T1, ACE2 (Homo sapiens, UniProt Q9BYF1). In words: ACE2 binding by microscale thermophoresis. A digest of the protocol:
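Seven-point twofold compound dilution series. MST at 45% excitation and medium MST power. Kd (± standard error) fitted from the change in normalized fluorescence. A poly-His peptide counterscreen was run under identical conditions.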

Experiment [2] has as its target T1, ACE2. In words: ACE2 enzymatic assay. It counts as biochemical. Summed up: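 Fluorometric assay with His-tagged ACE2 extracellular domain at 0.2 nM final in PBS pH 7.4, 0.01% Tween-20, preincubated with compound for 15 min at RT. Then MCA-Ala-Pro-Lys(Dnp)-OH substrate was added (60 μM stock). Fluorescence read at 340/440 nm at 0 and 15 min, RT.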

T1 sequence (Q9BYF1 18-740): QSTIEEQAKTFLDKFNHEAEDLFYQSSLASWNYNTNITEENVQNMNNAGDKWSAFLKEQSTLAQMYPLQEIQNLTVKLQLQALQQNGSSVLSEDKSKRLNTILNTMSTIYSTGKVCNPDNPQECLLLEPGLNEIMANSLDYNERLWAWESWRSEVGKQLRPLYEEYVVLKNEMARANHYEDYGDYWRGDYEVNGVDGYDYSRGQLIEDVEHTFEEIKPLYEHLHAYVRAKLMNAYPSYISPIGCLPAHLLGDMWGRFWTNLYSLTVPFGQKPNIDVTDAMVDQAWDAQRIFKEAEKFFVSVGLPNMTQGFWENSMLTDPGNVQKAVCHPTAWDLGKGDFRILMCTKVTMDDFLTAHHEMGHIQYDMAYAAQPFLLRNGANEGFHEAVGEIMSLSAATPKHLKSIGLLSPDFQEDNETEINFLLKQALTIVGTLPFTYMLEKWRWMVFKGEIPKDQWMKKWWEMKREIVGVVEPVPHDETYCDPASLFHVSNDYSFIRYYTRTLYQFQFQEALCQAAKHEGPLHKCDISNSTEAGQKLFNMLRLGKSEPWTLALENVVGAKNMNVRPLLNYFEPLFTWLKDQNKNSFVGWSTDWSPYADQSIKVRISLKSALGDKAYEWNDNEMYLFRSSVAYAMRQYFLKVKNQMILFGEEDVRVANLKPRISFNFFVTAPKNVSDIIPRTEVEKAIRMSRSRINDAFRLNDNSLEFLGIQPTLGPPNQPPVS

With `CC(C)C[C@H](N[C@@H](Cc1cncn1Cc1cc(Cl)cc(Cl)c1)C(=O)O)C(=O)O` [MLN-4760], the Kd on ACE2 [1] was found to be 702 nM. This compound also came in with an IC50 on ACE2 [2] of 1.5 nM.

Values taken from paper PMC9236207 (ACS Pharmacology & Translational Science, 2022).
